In PubChem BioAssay AID504483 (The Scripps Research Institute Molecular Screening Center, 2011):
Calls of active or inactive are those of the source.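 The calls were made as follows: active = inhibition of the enzyme at or above 50% at 0.1 µM compound; inactive = the rest.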

Target: Platelet-activating factor acetylhydrolase (Mus musculus) (UniProt Q60963)
Experiment: murine plasma PAF acetylhydrolase inhibitors – cell lysate, gel-based competitive ABPP, COS-7 proteome, fluorescence, selectivity assay for PAFAH2 inhibitor project, late-stage follow-up (AID 504483)
Conditions: murine pPAFAH, gel ABPP FP-Rh, at 1 µM (top of the series)
Summary of the method: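 system = COS-7 soluble proteome carrying recombinant murine pPAFAH | buffer or medium = DPBS | compound = Five-point series, 0.003, 0.01, 0.03, 0.1, 1 µM | timing = compound 30 min at 25 °C, FP-Rh 30 min | signal = in-gel fluorescence scan after SDS-PAGE, band integrated optical density | evaluation = % inhibition versus DMSO control | benchmarks = DMSO-only high, blank-gel background low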

Platelet-activating factor acetylhydrolase (Mus musculus), sequence (Q60963 whole entry, looked up): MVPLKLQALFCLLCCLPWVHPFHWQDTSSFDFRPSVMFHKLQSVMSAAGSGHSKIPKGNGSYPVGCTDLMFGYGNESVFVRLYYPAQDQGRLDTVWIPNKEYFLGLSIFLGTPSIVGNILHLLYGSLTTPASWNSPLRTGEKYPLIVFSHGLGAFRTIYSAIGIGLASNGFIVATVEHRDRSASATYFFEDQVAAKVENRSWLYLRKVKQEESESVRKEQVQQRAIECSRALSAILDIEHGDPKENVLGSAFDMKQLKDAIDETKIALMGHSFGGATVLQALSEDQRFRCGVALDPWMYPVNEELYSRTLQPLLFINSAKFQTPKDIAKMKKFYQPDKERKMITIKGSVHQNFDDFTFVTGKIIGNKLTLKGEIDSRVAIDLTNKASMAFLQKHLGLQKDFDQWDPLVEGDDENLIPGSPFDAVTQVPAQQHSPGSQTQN

inhibition: 85% (inactive)
SMILES: O=C(N1CCCC1)n1ncc(-c2ccc(-c3ccccc3)cc2)n1
